An excerpt weighted towards active compounds, which were near 3.5% of everything screened.
MEKK3 PB1 HTS = MEKK3-MEK5 PB1 interaction, increase or decrease. 290,000 compounds, 1.4% hits. Q99759. binding response (% of control), % at 10 µM. bead-based flow cytometry, Alexa488-MEK5 binding to MEKK3; actives lie on both sides; 0 = blocked by unlabeled MEK5, 100 = vehicle;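 active = binding response more than 3 SD above or below the average of its plate-row segment, actives on both sides; inconclusive = wells at one plate position flagged as instrument error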;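 also: Alexa488 bead fluorescence after subtracting the streptavidin-only scavenger bead signal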
Target sequence (Q99759 whole entry, looked up): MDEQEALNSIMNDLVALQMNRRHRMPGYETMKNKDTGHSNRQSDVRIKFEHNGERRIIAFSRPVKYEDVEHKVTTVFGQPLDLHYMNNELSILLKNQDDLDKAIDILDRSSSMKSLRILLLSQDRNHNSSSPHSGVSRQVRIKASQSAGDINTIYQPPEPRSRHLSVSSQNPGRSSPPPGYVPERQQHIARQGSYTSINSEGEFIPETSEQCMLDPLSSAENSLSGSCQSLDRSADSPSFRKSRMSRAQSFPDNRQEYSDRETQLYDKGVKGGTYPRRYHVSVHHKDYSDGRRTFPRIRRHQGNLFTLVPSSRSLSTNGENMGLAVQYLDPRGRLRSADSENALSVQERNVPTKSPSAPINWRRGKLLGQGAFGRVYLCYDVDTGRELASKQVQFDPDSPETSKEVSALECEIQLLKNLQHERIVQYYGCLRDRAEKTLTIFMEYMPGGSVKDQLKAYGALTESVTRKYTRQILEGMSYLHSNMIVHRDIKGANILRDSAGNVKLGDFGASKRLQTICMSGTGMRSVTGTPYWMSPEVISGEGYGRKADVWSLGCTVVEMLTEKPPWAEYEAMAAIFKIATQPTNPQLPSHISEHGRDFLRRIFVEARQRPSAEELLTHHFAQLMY
WT yeast gro inh = growth inhibition of WT yeast, mitochondrial fusion screen; mitochondrial fusion phenotypic screen, WT strain; inhibition, % at 10 µM; 190,000 compounds, 2.1% hits; AID 1362; in the data active = inhibition above about 58%; tested in S. cerevisiae
MEKK2 WT-MEK5 = raises or lowers MEK5 binding to wildtype human MEKK2 PB1 domain; Q9Y2U5; 290,000 compounds, 1.1% hits; binding response (% of control), % at 10 µM; bead flow cytometry, Alexa488-MEK5 binding to MEKK2 WT; actives lie on both sides; in the data active = binding response below about 67% or above about 130%; inconclusive = no clear call, values can overlap the other calls; inactive = in between
ABCB1 block = human ABCB1 inhibition, ABCG2 as counter-screen | P08183 | CCRF-Adr cells, JC-1 efflux, flow cytometry | inhibition, % at 6.6 µM | 190,000 compounds, 0.067% hits | AID 1326; in the data active = inhibition above about 40%;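 also: 0% = vehicle and 100% = reference inhibitor; higher value means more JC-1 retained so stronger ABCB1 efflux block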
ABCG2 block = human ABCG2 inhibition, ABCB1 as counter-screen | Q9UNQ0 | IgMXP3 cells, JC-1 efflux, flow cytometry | inhibition, % at 6.6 µM | 190,000 compounds, 0.1% hits | AID 1325;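 active = inhibition above 80%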;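 also: 0% = DMSO and 100% = nicardipine control wells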
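Measure – % inhibition of efflux relative to nicardipine and DMSO · Test system – ABCG2 IgMXP3 and barcoded ABCB1 CCRF-Adr cell mix · Control set – nicardipine as high control, DMSO as low control · Compound – one concentration, 6.6 µM final · Signal – flow cytometry of retained JC-1 fluorescence · Timing – 10 min exposure at 25 °C with rotation, no wash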
MEKK2mut PB1 HTS = signal of MEK5 binding to mutant human MEKK2 PB1 domain | percent response, % at 10 µM | bead flow cytometry, Alexa488-MEK5 binding to MEKK2 mutant | 290,000 compounds, 0.35% hits; in the data active = percent response above about 24%, passing the limit was not always enough
Starred values were filed as active, the others as inactive; [ ] = dose if it differs, or a comment.

For Cc1ccc(-c2csc3ncnc(N4CCc5ccccc5C4)c23)cc1 the results were MEKK3 PB1 HTS 95.0, WT yeast gro inh 66.5*, MEKK2 WT-MEK5 95.0, ABCB1 block -0.1, ABCG2 block 0.0 and MEKK2mut PB1 HTS 7.0.
COc1cccc(NC(=S)N(CCc2ccc(OC)c(OC)c2)Cc2ccccn2)c1 was read as MEKK3 PB1 HTS 100.0, WT yeast gro inh -7.5, MEKK2 WT-MEK5 100.0, ABCB1 block 4.0, ABCG2 block 15.1 and MEKK2mut PB1 HTS 4.0.
Screening Cc1nn(C(=O)c2ccco2)c(C)c1Sc1ccc(Br)cc1 returned WT yeast gro inh 1.3, ABCB1 block 0.0 and ABCG2 block 1.4.
`Oc1ccc(Br)cc1/C=N/Nc1nc(N2CCCCC2)nc(N2CCOCC2)n1` gave MEKK3 PB1 HTS 106.0, WT yeast gro inh 50.1, MEKK2 WT-MEK5 105.0, ABCB1 block -0.7, ABCG2 block -0.9 and MEKK2mut PB1 HTS -6.0.
For CCC(NC(=O)c1ccccc1NC(=O)c1ccccc1)C(=O)OC (configuration not stated) the results were MEKK3 PB1 HTS 101.0, WT yeast gro inh 77.3*, MEKK2 WT-MEK5 105.0, ABCB1 block 1.6, ABCG2 block 46.9 and MEKK2mut PB1 HTS 1.0.
For O=C(NCC1CCCN(C(=O)Cc2ccccc2Cl)C1)c1ccc(F)cc1 (configuration not stated) the results were MEKK3 PB1 HTS 100.0, MEKK2 WT-MEK5 96.0 and MEKK2mut PB1 HTS -3.0.
`O=S(=O)(c1ccc(Cl)cc1)n1ccc(-c2cccc(OCc3c(F)cccc3Cl)c2)n1` gave MEKK3 PB1 HTS 108.0, WT yeast gro inh -0.5, MEKK2 WT-MEK5 96.0, ABCB1 block 1.6, ABCG2 block 37.0 and MEKK2mut PB1 HTS 2.0.
For Cc1ccc(Sc2c(C)nn(C(=O)C3CC3)c2C)cc1 the results were MEKK3 PB1 HTS 104.0, WT yeast gro inh 84.6*, MEKK2 WT-MEK5 109.0, ABCB1 block 0.1, ABCG2 block 0.3 and MEKK2mut PB1 HTS 1.0.
For COc1ccccc1-c1c(C#N)c(N)nc2c1CCc1ccccc1-2 the results were MEKK3 PB1 HTS 100.0, WT yeast gro inh 67.0*, MEKK2 WT-MEK5 94.0, ABCB1 block 1.5, ABCG2 block 39.9 and MEKK2mut PB1 HTS -2.0.
For CC1(C)CC(CCN(Cc2ccccc2)C(=O)c2ccco2)(c2ccccc2)CCO1 (configuration not stated) the results were MEKK3 PB1 HTS 94.0, WT yeast gro inh 62.6*, MEKK2 WT-MEK5 97.0, ABCB1 block 0.4, ABCG2 block 0.1 and MEKK2mut PB1 HTS -1.0.
For CCc1ccc(Nc2nc(N)nc(CSc3nc4ccccc4s3)n2)cc1 the results were MEKK3 PB1 HTS 98.0, WT yeast gro inh 72.2*, MEKK2 WT-MEK5 95.0, ABCB1 block 0.2, ABCG2 block 1.8 and MEKK2mut PB1 HTS 6.0.
`CN1CCN(c2ccccc2NC(=O)c2ccc(-c3ccccc3[N+](=O)[O-])o2)CC1` gave MEKK3 PB1 HTS 106.0, MEKK2 WT-MEK5 135.0* and MEKK2mut PB1 HTS 20.0.
`CCS(=O)(=O)Nc1cccc(C2=NN(S(C)(=O)=O)C(c3cccs3)C2)c1` (configuration not stated) gave MEKK3 PB1 HTS 12.0*[inhibitor].
`C=C(C)C(=O)OC1(C(F)(F)F)Oc2cc(C)ccc2NC1=O` (configuration not stated) gave MEKK3 PB1 HTS 95.0, WT yeast gro inh 22.5, MEKK2 WT-MEK5 91.0, ABCB1 block 0.5, ABCG2 block 2.8 and MEKK2mut PB1 HTS -4.0.
CC(=O)c1ccc(NC(=O)Nc2cccc(Cl)c2)cc1 was read as MEKK3 PB1 HTS 106.0, WT yeast gro inh 72.3*, MEKK2 WT-MEK5 116.0, ABCB1 block -0.4, ABCG2 block -1.0 and MEKK2mut PB1 HTS 8.0.
For Oc1ccccc1/C=N/Nc1ccccc1 the results were MEKK3 PB1 HTS 105.0, WT yeast gro inh 79.4*, MEKK2 WT-MEK5 102.0, ABCB1 block -1.1, ABCG2 block -5.0 and MEKK2mut PB1 HTS 1.0.
COc1ccccc1N1CCN(CC(=O)Nc2ccc(Cl)c(C(F)(F)F)c2)CC1 was read as MEKK3 PB1 HTS 110.0, WT yeast gro inh 58.0*, MEKK2 WT-MEK5 126.0, ABCB1 block 0.7, ABCG2 block 11.6 and MEKK2mut PB1 HTS 28.0.
For Cc1[nH]c2ccccc2c1C(=O)COC(=O)Cn1c(C(F)(F)F)nc2ccccc21 the results were MEKK3 PB1 HTS 99.0, WT yeast gro inh -0.6, MEKK2 WT-MEK5 98.0, ABCB1 block -0.2, ABCG2 block 0.9 and MEKK2mut PB1 HTS 1.0.
C/C(=N\NC(=S)NCc1ccccc1)c1ccc2ccccc2c1 was read as MEKK3 PB1 HTS 101.0, WT yeast gro inh 64.4*, MEKK2 WT-MEK5 110.0, ABCB1 block 0.1, ABCG2 block 7.6 and MEKK2mut PB1 HTS 2.0.
For CCOc1ccccc1OCC(=O)Nc1ccc(S(=O)(=O)N(C)C)cc1 the results were WT yeast gro inh 69.0*, ABCB1 block 1.2 and ABCG2 block 13.4.
CCOC(=O)N1CCC(N2CCCC(CO)(Cc3cccc(Cl)c3)C2)CC1 (configuration not stated) was read as MEKK3 PB1 HTS 102.0, WT yeast gro inh 24.8, MEKK2 WT-MEK5 109.0, ABCB1 block 0.7, ABCG2 block 3.0 and MEKK2mut PB1 HTS 14.0.
Screening Cc1cc(=O)n2c3ccccc3n(CC(O)CN3CCC(C)CC3)c2c1C#N (configuration not stated) returned MEKK3 PB1 HTS 135.0*, WT yeast gro inh 1.0, MEKK2 WT-MEK5 105.0, ABCB1 block 0.7, ABCG2 block -3.6 and MEKK2mut PB1 HTS 0.0.
Screening Cc1ccc(S(=O)(=O)N2CCOCC2)cc1NC(=O)COC(=O)CSc1ccc(Br)cc1C returned MEKK3 PB1 HTS 108.0, WT yeast gro inh -7.7, MEKK2 WT-MEK5 97.0, ABCB1 block 0.3, ABCG2 block 12.1 and MEKK2mut PB1 HTS 2.0.
For Cc1cc(=O)n2[nH]c(-c3ccc(F)cc3)cc2n1 the results were MEKK3 PB1 HTS 101.0, WT yeast gro inh 59.6*, MEKK2 WT-MEK5 103.0, ABCB1 block 0.7, ABCG2 block 4.3 and MEKK2mut PB1 HTS 5.0.
For C/C(CCC(C)C)=N\NC(=S)NCc1ccccc1 the results were MEKK3 PB1 HTS 99.0, WT yeast gro inh 59.8*, MEKK2 WT-MEK5 94.0, ABCB1 block 0.5, ABCG2 block 3.5 and MEKK2mut PB1 HTS -4.0.
Screening O=C(/C=C/c1ccc2c(c1)OCCO2)c1ccccc1 returned MEKK3 PB1 HTS 104.0, MEKK2 WT-MEK5 102.0 and MEKK2mut PB1 HTS 7.0.
Screening Cc1ccc2nc(-c3ccc(-c4ccccn4)s3)cn2c1 returned MEKK3 PB1 HTS 102.0, MEKK2 WT-MEK5 98.0 and MEKK2mut PB1 HTS -1.0.
